Assay results published in ChEMBL document CHEMBL4368901 (J Med Chem, 2019).
The source made the active and inactive calls. The rule behind the calls is not given here.

How the values were obtained:
[1] = Metabolic stability in mouse liver microsomes at 50 uM after 4 hrs in presence of NADPH by HPLC analysis; format: ADME, Microsome; details: read-out: Stability
Procedure, shortened: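 Compound was incubated with mouse liver microsomes for 4 h, with coumarin as the control. The remaining level was quantified by HPLC using UV absorbance at 254 nm.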

A549 [2] = experiment: Antiproliferative activity against human A549 cells after 5 days by EZMTT reagent-based assay relative to control; format: functional
CAKI-1 [3] = experiment: Antiproliferative activity against human Caki1 cells after 5 days by EZMTT reagent-based assay; format: functional, cell-based; details: CAKI-1, 120 h
H22 [4] = experiment: Antiproliferative activity against mouse H22 cells after 5 days by EZMTT reagent-based assay relative to control; format: functional
[5] = Metabolic stability in ICR mouse blood after 2 hrs by HPLC analysis; format: ADME, tissue-based
Procedure, shortened: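 Compound was incubated in blood for 2 h and its remaining concentration was quantified by HPLC.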

HCT-116 [6] = experiment: Antiproliferative activity against human HCT116 cells after 5 days by EZMTT reagent-based assay relative to control; format: functional
[7] = Retention time of compound in mouse liver microsomes at 50 uM by LC-MS/MS analysis; format: ADME, Microsome
CAKI-1 [8] = experiment: Antiproliferative activity against human Caki1 cells after 5 days by EZMTT reagent-based assay relative to control; format: functional
H22 [9] = experiment: Antitumor activity against mouse H22 cells transplanted in ICR mouse assessed as increase in mouse survival at 10 mg/kg, sc administered once daily for 10 consecutive days relative to control; format: functional, organism-based
[10] = Drug level in tumor of mouse H22 cells transplanted ICR mouse at 10 mg/kg, sc administered once daily for 10 consecutive days by HPLC analysis; format: ADME, organism-based, Neoplasm; details: in vivo
Procedure, shortened: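 Compound accumulation was measured in end-point tumours from H22-bearing ICR mice after once-daily subcutaneous 10 mg/kg dosing, 10 injections. Tumour content was analysed by HPLC.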

HCT-116 [11] = experiment: Antitumor activity against human HCT116 cells xenografted in nude mouse assessed reduction in tumor weight at 10 mg/kg, […] relative to control; format: functional; design: scale not given: the % may be the effect or the level left
HCT-116 [12] = experiment: Antiproliferative activity against human HCT116 cells after 5 days by EZMTT reagent-based assay; format: functional, cell-based; details: HCT-116, 120 h
A549 [13] = experiment: Induction of ROS generation in human A549 cells at 10 uM after 12 hrs by DCFH-DA staining-based fluorescence microscopic analysis; format: functional, cell-based
Procedure, shortened: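 A549 cells were seeded at 10000 per well and exposed to compound at 0, 3 or 10 µM for 12 h. ROSUP at 100 µg/ml served as the positive control, alongside untreated cells. ROS was then assessed.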

H22 [14] = experiment: Antiproliferative activity against mouse H22 cells after 5 days by EZMTT reagent-based assay; format: functional, cell-based; details: H22, 120 h
H22 [15] = experiment: Antitumor activity against mouse H22 cells transplanted in ICR mouse assessed as reduction in tumor size at 10 mg/kg, sc administered once daily for 10 consecutive days relative to control; format: functional, organism-based
Procedure, shortened: (§1)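 H22 liver cancer model in young SPF ICR mice, n=10 per group. Compound given subcutaneously once daily at 10 mg/kg, 10 injections; the control group received N.S. End-point tumour size and weight, body weight and survival were recorded. Treated groups were compared with control by unpaired t test.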

A549 [16] = experiment: Antiproliferative activity against human A549 cells after 5 days by EZMTT reagent-based assay; format: functional, cell-based; details: A549, 120 h
HCT-116 [17] = experiment: Antitumor activity against human HCT116 cells xenografted in nude mouse assessed induction of tumor necrosis at 10 mg/kg, […] by hematoxylin and eosin staining-based assay; format: functional, organism-based
[18] = Inhibition of GDH (unknown origin) using NADP+ and glutamate as substrate preincubated for 0.5 hrs followed by substrate addition and measured after 1 hr by EZMTT reagent-based UV-Vis absorbance assay; design: species or system Homo sapiens
H22 [19] = experiment: Antitumor activity against mouse H22 cells transplanted in ICR mouse assessed as reduction in tumor weight at 10 mg/kg, sc administered once daily for 10 consecutive days relative to control; format: functional; procedure, shortened: as §1
HCT-116 [20] = experiment: Antitumor activity against human HCT116 cells xenografted in nude mouse assessed reduction in tumor size at 10 mg/kg, sc administered for 14 consecutive days; format: functional, organism-based
Procedure, shortened: (§2)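 HCT116 xenografts in young SPF nude mice, n=6 per group. Compound given at 10 mg/kg subcutaneously, […]; the control group received N.S. End-point tumour weight, tumour growth and body weight were recorded. End-point tumours were H&E stained to assess tissue damage. Weights were compared by unpaired t test.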

[21] = Drug metabolism mouse liver microsomes assessed as metabolite formation due to loss of terminal pyridine and oxygen at 50 uM by LC-MS/MS analysis; format: ADME, Microsome
HCT-116 [22] = experiment: Antitumor activity against human HCT116 cells xenografted in nude mouse assessed reduction in tumor weight at 10 mg/kg, sc administered for 14 consecutive days; format: functional, organism-based; procedure, shortened: as §2

| SMILES | remaining at 4 h, 50 µM [1] [%] | Imax (A549 [2]) [%] | Imax (H22 [4]) [%] | Stability [5] | Imax (HCT-116 [6]) [%] | Retention_time [7] [min] | Imax (CAKI-1 [8]) [%] | IC50 (HCT-116 [12]) [nM] | Activity (A549 [13]) | IC50 (H22 [14]) [µM] | Activity (H22 [15]) | Activity (HCT-116 [17]) | IC50 [18] [µM] | also measured |
| --- | --- | --- | --- | --- | --- | --- | --- | --- | --- | --- | --- | --- | --- | --- |
| O=C(Cc1cccc(OC(F)(F)F)c1)Nc1ccc(CCCCc2nnc(NC(=O)Cc3ccccn3)[se]2)nn1 | 50 | 82 | 75 | Stable | 90 | 8.2 | 89 | 9 | Active | 6.78 | Active | Active | > 13 | IC50 (CAKI-1 [3]): 19 nM; Activity (H22 [9]): Active; Drug uptake [10]: Active; Activity (HCT-116 [11]): 40%; IC50 (A549 [16]): 17 nM |
| O=C(Cc1cccc(OC(F)(F)F)c1)Nc1ccc(CCCCc2nnc(NC(=O)Cc3ccccn3)s2)nn1 | 46 | 82 | 44 | Stable | 90 | 7.97 | 88 | 28 | Active | > 10 | Active | Active | > 13 | Activity (H22 [19]): Active; Activity (HCT-116 [20]): Active; Drug metabolism [21]: Metabolite_Detected; Activity (HCT-116 [22]): Active |
